According to ChEMBL document CHEMBL4425125, “Development of a Dual-Acting Antibacterial Agent (TNP-2092) for the Treatment of Persistent Bacterial Infections” (J Med Chem, 2016):
Values after ≈ are worked out from the molar mass of the structure shown.

What was measured:
Staphylococcus aureus [1] = experiment: Bactericidal activity against methicillin-resistant Staphylococcus aureus 67-0; type: functional
Staphylococcus aureus [2] = experiment: Antimicrobial activity against methicillin-sensitive Staphylococcus aureus infected in mouse skin abscess model; type: functional
Staphylococcus aureus [3] = experiment: Antimicrobial activity against wild type Staphylococcus aureus by agar dilution method; type: functional
Method in brief: (§1)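 MIC (μg/mL) on otherwise isogenic derivatives of S. aureus ATCC 29213 that carry the rifamycin-resistance allele rpoB H481Y and/or the quinolone-resistance alleles parC S80F and gyrA S84L. The wild-type parent is the reference strain. MICs were determined both by agar dilution and by broth dilution, tested side by side on the same panel.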

[4] = Volume of distribution in iv dosed dog; conditions: in vivo
Streptococcus pneumoniae = experiment: Antimicrobial activity against Streptococcus pneumoniae clinical isolates by broth dilution method; type: functional
Staphylococcus aureus [5] = experiment: Antimicrobial activity against Staphylococcus aureus isogenic forms expressing rpoB H481Y and parC S80F mutant by broth dilution method; type: functional; method in brief: as §1
[6] = Half life in iv dosed rat plasma; type: ADME, organism-based
Staphylococcus aureus [7] = experiment: Antimicrobial activity against methicillin-sensitive Staphylococcus aureus infected in rat central venous catheter infection model assessed as reduction in bacterial load; type: functional
[8] = Inhibition of RIF-resistant Staphylococcus aureus RNA polymerase RpoB H481Y mutant assessed as reduction in RNA product formation
[9] = tested on: Staphylococcus epidermidis; experiment: Antimicrobial activity against methicillin-resistant Staphylococcus epidermidis clinical isolates by broth dilution method; type: functional; conditions: Staphylococcus epidermidis
Staphylococcus aureus [10] = experiment: Antimicrobial activity against Staphylococcus aureus isogenic forms expressing gyrA S84L and parC S80F mutant by broth dilution method; type: functional; method in brief: as §1
Staphylococcus aureus [11] = experiment: Antimicrobial activity against Staphylococcus aureus isogenic forms expressing gyrA S84L and parC S80F mutant by agar dilution method; type: functional; method in brief: as §1
[12] = target: DNA gyrase (Staphylococcus aureus) (UniProt P0A0K8+P20831)
Staphylococcus aureus [13] = experiment: Antimicrobial activity against Staphylococcus aureus isogenic forms expressing rpoB H481Y mutant by agar dilution method; type: functional; method in brief: as §1
Staphylococcus aureus [14] = experiment: Antimicrobial activity against methicillin-resistant Staphylococcus aureus 67-0; type: functional
Staphylococcus aureus [15] = experiment: Antimicrobial activity against Staphylococcus aureus isogenic forms expressing rpoB H481Y and gyrA S84L mutant by agar dilution method; type: functional; method in brief: as §1
[16] = Plasma clearance in iv dosed rat; type: ADME, organism-based
Staphylococcus aureus [17] = experiment: Antimicrobial activity against wild type Staphylococcus aureus by broth dilution method; type: functional; method in brief: as §1
[18] = tested on: Staphylococcus epidermidis; experiment: Antimicrobial activity against Staphylococcus epidermidis infected in mouse skin abscess model; type: functional
[19] = Plasma clearance in iv dosed dog; type: ADME, organism-based, Canis lupus familiaris
Staphylococcus aureus [20] = experiment: Antimicrobial activity against Staphylococcus aureus isogenic forms expressing rpoB H481Y mutant by broth dilution method; type: functional; method in brief: as §1
Staphylococcus aureus [21] = experiment: Antimicrobial activity against Staphylococcus aureus isogenic forms expressing rpoB H481Y and parC S80F mutant by agar dilution method; type: functional; method in brief: as §1
Staphylococcus aureus [22] = experiment: Bactericidal activity against methicillin-sensitive Staphylococcus aureus 29213 infected in mouse macrophages assessed as induction of bacterial kill at 4 ug/ml in presence of 4 ug/ml rifampin after 24 hrs; type: functional
[23] = Half life in iv dosed mouse plasma; type: ADME, organism-based
Staphylococcus aureus [24] = experiment: Antimicrobial activity against Staphylococcus aureus isogenic forms expressing rpoB H481Y/gyrA S84L/parC S80F mutant by agar dilution method; type: functional; method in brief: as §1
[25] = target: DNA topoisomerase 2-alpha (Homo sapiens) (UniProt P11388)
[26] = tested on: Staphylococcus epidermidis; experiment: Antimicrobial activity against Staphylococcus epidermidis infected in rat central venous catheter infection model assessed as reduction in bacterial load; type: functional
[27] = Half life in iv dosed dog plasma; type: ADME, organism-based, Canis lupus familiaris
Streptococcus agalactiae = experiment: Antimicrobial activity against Streptococcus agalactiae clinical isolates by broth dilution method; type: functional
Staphylococcus aureus [28] = tested on: Staphylococcus aureus
Staphylococcus aureus [29] = experiment: Antimicrobial activity against methicillin-sensitive Staphylococcus aureus clinical isolates by broth dilution method; type: functional
Staphylococcus aureus [30] = experiment: Antimicrobial activity against Staphylococcus aureus isogenic forms expressing parC S80F mutant by broth dilution method; type: functional; method in brief: as §1
Staphylococcus aureus [31] = experiment: Antimicrobial activity against Staphylococcus aureus ATCC 29213 assessed as mutation preventive concentration
Staphylococcus aureus [32] = experiment: Antimicrobial activity against Staphylococcus aureus isogenic forms expressing rpoB H481Y/gyrA S84L/parC S80F mutant by broth dilution method; type: functional; method in brief: as §1
Staphylococcus aureus [33] = experiment: Antimicrobial activity against Staphylococcus aureus isogenic forms expressing rpoB H481Y and gyrA S84L mutant by broth dilution method; type: functional; method in brief: as §1
[34] = tested on: Staphylococcus epidermidis; experiment: Antimicrobial activity against methicillin-sensitive Staphylococcus epidermidis clinical isolates by broth dilution method; type: functional
[35] = Plasma clearance in iv dosed rabbit; type: ADME, organism-based, Oryctolagus cuniculus
Streptococcus pyogenes [36] = experiment: Antimicrobial activity against Streptococcus pyogenes clinical isolates by broth dilution method; type: functional
[37] = Half life in iv dosed rabbit plasma; type: ADME, organism-based, Oryctolagus cuniculus
[38] = Inhibition of wild type Staphylococcus aureus RNA polymerase assessed as reduction in RNA product formation
Staphylococcus aureus [39] = experiment: Antimicrobial activity against Staphylococcus aureus isogenic forms expressing parC S80F mutant by agar dilution method; type: functional; method in brief: as §1
Staphylococcus aureus [40] = experiment: Antimicrobial activity against Staphylococcus aureus isogenic forms expressing gyrA S84L mutant by broth dilution method; type: functional; method in brief: as §1
Streptococcus pyogenes [41] = experiment: Antimicrobial activity against Streptococcus pyogenes infected in mouse skin abscess model; type: functional
Staphylococcus aureus [42] = experiment: Antimicrobial activity against methicillin-resistant Staphylococcus aureus clinical isolates by broth dilution method; type: functional
Staphylococcus aureus [43] = experiment: Antimicrobial activity against Staphylococcus aureus infected in rat […] model assessed as reduction in bacterial load in granuloma pouch fluid at 5 to 25 mg/kg, iv administered as single dose; type: functional
Staphylococcus aureus [44] = experiment: Antimicrobial activity against Staphylococcus aureus isogenic forms expressing gyrA S84L mutant by agar dilution method; type: functional; method in brief: as §1
Staphylococcus aureus [45] = experiment: […] activity against Staphylococcus aureus ATCC 29213 assessed as induction of bacterial kill at […] in presence of 1 ug/ml rifampin after 24 hrs
[46] = Volume of distribution in iv dosed dog; conditions: in vivo; remark: listed apart in the source
Streptococcus pyogenes [47] = experiment: Antimicrobial activity against Streptococcus pyogenes infected in rat central venous catheter infection model assessed as reduction in bacterial load; type: functional
[48] = target: Topoisomerase IV (Staphylococcus aureus) (UniProt P0C1U9+P0C1S7)
Staphylococcus aureus [49] = experiment: Antimicrobial activity against Staphylococcus aureus isogenic forms expressing rpoB H481Y and parC S80F mutant; type: functional; method in brief: as §1
Staphylococcus aureus [50] = experiment: Antimicrobial activity against Staphylococcus aureus isogenic forms expressing parC S80F mutant; type: functional; method in brief: as §1
Staphylococcus aureus [51] = experiment: Antimicrobial activity against Staphylococcus aureus isogenic forms expressing rpoB H481Y mutant; type: functional
Staphylococcus aureus [52] = experiment: Antimicrobial activity against wild type Staphylococcus aureus; type: functional
Staphylococcus aureus [53] = experiment: Antimicrobial activity against Staphylococcus aureus isogenic forms expressing gyrA S84L and parC S80F mutant; type: functional; method in brief: as §1
Staphylococcus aureus [54] = experiment: Antimicrobial activity against Staphylococcus aureus isogenic forms expressing gyrA S84L mutant; type: functional
Staphylococcus aureus [55] = experiment: Antimicrobial activity against Staphylococcus aureus isogenic forms expressing rpoB H481Y and gyrA S84L mutant; type: functional
Staphylococcus aureus [56] = experiment: Antimicrobial activity against Staphylococcus aureus isogenic forms expressing rpoB H481Y/gyrA S84L/parC S80F mutant; type: functional; method in brief: as §1

CO[C@H]1/C=C/O[C@@]2(C)Oc3c(C)c(O)c4c(O)c(c(/C=N/N5CCC(N(C)C6([C@@H]7CCN(c8c(F)cn9c(=O)c(C(=O)O)cc(C%10CC%10)c9c8C)C7)CC6)CC5)c(O)c4c3C2=O)NC(=O)/C(C)=C\C=C\[C@H](C)[C@H](O)[C@@H](C)[C@@H](O)[C@@H](C)[C@H](OC(C)=O)[C@@H]1C
MBC (Staphylococcus aureus [1]): 0.5 µg/mL (≈ 0.415 µM)
ED50 (Staphylococcus aureus [2]): 1.4 to 3.8 mg/kg
MIC (Staphylococcus aureus [3]): 0.008 µg/mL (≈ 0.00664 µM)
Vd [4]: 0.09 to 0.17 L/kg
MIC (Streptococcus pneumoniae): 0.06 to 0.25 µg/mL (≈ 0.0498 to 0.207 µM)
MIC50 (Streptococcus pneumoniae): 0.12 µg/mL (≈ 0.0996 µM)
MIC90 (Streptococcus pneumoniae): 0.12 µg/mL (≈ 0.0996 µM)
MIC (Staphylococcus aureus [5]): 0.25 µg/mL (≈ 0.207 µM)
half-life [6]: 0.4 to 4.1 h
Activity (Staphylococcus aureus [7]): 2.8 - 3.4 log10CFU
IC50 [8]: > 25 µM
MIC50 [9]: 0.008 µg/mL (≈ 0.00664 µM)
MIC90 [9]: 0.5 µg/mL (≈ 0.415 µM)
MIC (Staphylococcus aureus [10]): 0.015 µg/mL (≈ 0.0124 µM)
MIC (Staphylococcus aureus [11]): 0.008 µg/mL (≈ 0.00664 µM)
CC50 [12]: 1.5 µM
MIC (Staphylococcus aureus [13]): 0.06 µg/mL (≈ 0.0498 µM)
MIC (Staphylococcus aureus [14]): 0.008 µg/mL (≈ 0.00664 µM)
MIC (Staphylococcus aureus [15]): 0.12 µg/mL (≈ 0.0996 µM)
clearance [16]: 1.17 to 6 mL/min/kg
MIC (Staphylococcus aureus [17]): 0.015 µg/mL (≈ 0.0124 µM)
ED50 [18]: 4.8 to 10.7 mg/kg
clearance [19]: 0.167 to 1.33 mL/min/kg
MIC (Staphylococcus aureus [20]): 0.12 µg/mL (≈ 0.0996 µM)
MIC (Staphylococcus aureus [21]): 0.06 µg/mL (≈ 0.0498 µM)
Activity (Staphylococcus aureus [22]): >99.9%
half-life [23]: 0.4 to 4.1 h
MIC (Staphylococcus aureus [24]): 0.25 µg/mL (≈ 0.207 µM)
CC50 [25]: > 150 µM
Activity [26]: >3.1 log10CFU
half-life [27]: 1.6 to 11.7 h
MIC (Streptococcus agalactiae): 0.06 to 2 µg/mL (≈ 0.0498 to 1.66 µM)
MIC50 (Streptococcus agalactiae): 0.12 µg/mL (≈ 0.0996 µM)
MIC90 (Streptococcus agalactiae): 0.25 µg/mL (≈ 0.207 µM)
CC50 (Staphylococcus aureus [28]): 2.7 µM
MIC50 (Staphylococcus aureus [29]): 0.008 µg/mL (≈ 0.00664 µM)
MIC90 (Staphylococcus aureus [29]): 0.015 µg/mL (≈ 0.0124 µM)
MIC (Staphylococcus aureus [30]): 0.015 µg/mL (≈ 0.0124 µM)
Activity (Staphylococcus aureus [31]): 0.12 µg/mL
MIC (Staphylococcus aureus [32]): 2 µg/mL (≈ 1.66 µM)
MIC (Staphylococcus aureus [33]): 0.5 µg/mL (≈ 0.415 µM)
MIC50 [34]: ≤ 0.008 µg/mL
MIC90 [34]: 0.008 µg/mL (≈ 0.00664 µM)
clearance [35]: 1.17 to 6 mL/min/kg
MIC (Streptococcus pyogenes [36]): 0.008 to 0.12 µg/mL (≈ 0.00664 to 0.0996 µM)
MIC50 (Streptococcus pyogenes [36]): 0.03 µg/mL (≈ 0.0249 µM)
MIC90 (Streptococcus pyogenes [36]): 0.12 µg/mL (≈ 0.0996 µM)
half-life [37]: 0.4 to 4.1 h
IC50 [38]: 0.034 µM
MIC (Staphylococcus aureus [39]): 0.008 µg/mL (≈ 0.00664 µM)
MIC (Staphylococcus aureus [40]): 0.015 µg/mL (≈ 0.0124 µM)
ED50 (Streptococcus pyogenes [41]): 4.8 to 10.7 mg/kg
MIC50 (Staphylococcus aureus [42]): 0.015 µg/mL (≈ 0.0124 µM)
MIC90 (Staphylococcus aureus [42]): 0.015 µg/mL (≈ 0.0124 µM)
Activity (Staphylococcus aureus [43]): 1 - 3.4 log10CFU
MIC (Staphylococcus aureus [44]): 0.008 µg/mL (≈ 0.00664 µM)
Activity (Staphylococcus aureus [45]): >=99.9%
Vd [46]: 0.09 to 0.17 L/kg
Activity (Streptococcus pyogenes [47]): >3.1 log10CFU
CC50 [48]: 1.7 µM

O=C(O)c1cn(C2CC2)c2cc(N3CCNCC3)c(F)cc2c1=O [CIPROFLOXACIN]
MBC (Staphylococcus aureus [1]): 16 µg/mL (≈ 48.3 µM)
CC50 [12]: 5 µM
MIC (Staphylococcus aureus [49]): 2 µg/mL (≈ 6.04 µM)
MIC (Staphylococcus aureus [50]): 2 µg/mL (≈ 6.04 µM)
CC50 [25]: > 150 µM
CC50 (Staphylococcus aureus [28]): 31 µM
CC50 [48]: 0.4 µM

COc1c(N2CCNC(C)C2)c(F)cc2c(=O)c(C(=O)O)cn(C3CC3)c12 (centres undefined) [GATIFLOXACIN]
CC50 [12]: 0.7 µM
MIC (Staphylococcus aureus [49]): 0.25 µg/mL (≈ 0.666 µM)
MIC (Staphylococcus aureus [50]): 0.25 µg/mL (≈ 0.666 µM)
CC50 [25]: > 150 µM
MIC (Staphylococcus aureus [51]): 0.06 µg/mL (≈ 0.16 µM)
MIC (Staphylococcus aureus [52]): 0.06 µg/mL (≈ 0.16 µM)
MIC (Staphylococcus aureus [53]): 8 µg/mL (≈ 21.3 µM)
CC50 (Staphylococcus aureus [28]): 13 µM
MIC (Staphylococcus aureus [54]): 0.12 µg/mL (≈ 0.32 µM)
MIC (Staphylococcus aureus [55]): 0.12 µg/mL (≈ 0.32 µM)
MIC (Staphylococcus aureus [56]): 8 µg/mL (≈ 21.3 µM)
CC50 [48]: 0.2 µM
